Assay outcomes deposited in PubChem BioAssay by Johns Hopkins Ion Channel Center.
RGS4 act: potentiators or activators of RGS4 | actives 0.92% (n = 310,000) | B-score at 10 µM | HEK293 M3R/inducible RGS4, carbachol calcium flux Fluo4; stronger effect = lower value;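 active = B-score of the integrated calcium signal more than 4 SD below the library mean, with starting fluorescence not abnormally high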;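 also: negative B-score means reduced calcium response which marks RGS4 activation or potentiation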
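test system = HEK293 cells with stable M3R and inducible RGS4 | schedule = recording 10 s baseline at 1 Hz, 100 s post-agonist | technique = Fluo4-AM (2 µM) calcium-flux fluorescence, kinetic read | measure = Agonist-evoked peak-minus-minimum fluorescence over baseline, integrated ratio, B score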
RGS4 inh: human RGS4 inhibition. P49798. HEK293 M3R/RGS4 inducible, Fluo-4 calcium flux; stronger effect = higher value; triggered by carbachol at its EC20. B-score at 10 µM. actives 0.45% (n = 310,000). AID 463165;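 active = B-score, a plate-corrected calcium signal, over three deviations above library mean, with baseline fluorescence within five deviations of library mean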;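 also: RGS4 expression induced by doxycycline in cells with stable M3 receptor; B-score is computed from the integrated fluorescence ratio over baseline after carbachol; higher B-score means a larger calcium signal and so more RGS4 inhibition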
Target sequence (P49798 whole entry, looked up): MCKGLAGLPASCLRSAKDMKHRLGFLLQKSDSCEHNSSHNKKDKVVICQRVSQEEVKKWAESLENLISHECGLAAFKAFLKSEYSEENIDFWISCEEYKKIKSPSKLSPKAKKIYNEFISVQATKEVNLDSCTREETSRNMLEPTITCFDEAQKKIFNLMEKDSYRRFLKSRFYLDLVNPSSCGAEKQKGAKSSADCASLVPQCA
MrgX1 ag: activates human MrgX1 receptor signaling. MrgX1-HEK293 cells, Fluo-4 calcium fluorescence, agonist mode; stronger effect = higher value. B-score at 10 µM. actives 0.44% (n = 310,000). AID 588627;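 active = calcium response B-score plate-corrected fluorescence ratio at least 3 library SD, with starting fluorescence B-score inside 5 SD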
Target sequence (Q96LB2 whole entry, looked up): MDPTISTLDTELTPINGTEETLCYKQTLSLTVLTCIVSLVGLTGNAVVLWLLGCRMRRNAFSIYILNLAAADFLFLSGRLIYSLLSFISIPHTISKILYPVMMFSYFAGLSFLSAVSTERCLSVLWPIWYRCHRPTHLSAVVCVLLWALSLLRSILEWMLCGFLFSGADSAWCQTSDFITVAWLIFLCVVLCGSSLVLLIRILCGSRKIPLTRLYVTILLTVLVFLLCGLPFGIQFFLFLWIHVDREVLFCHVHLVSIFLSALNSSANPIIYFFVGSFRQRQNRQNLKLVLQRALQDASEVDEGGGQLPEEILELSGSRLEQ
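Material: MrgX1-expressing HEK293 cells / Dosing: compound as first of three additions / Incubation: overnight seeding, then 1 h dark dye loading / Signal: Fluo-4 NW calcium fluorescence / Evaluation: B-scored fluorescence response ratio / Benchmarks: positive and negative control wells on each plate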
MrgX1 allo act: allosterically activates human MrgX1 receptor signaling. MrgX1-HEK293, Fluo-4 calcium flux, FDSS; stronger effect = higher value. B-score at 10 µM. actives 0.63% (n = 310,000). AID 588675;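 active = plate-corrected calcium response at least 3 library SD above typical, normal starting fluorescence, not activating the receptor alone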;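 also: compound read alongside a low EC10 to EC30 dose of BAM8-22 agonist; peak minus trough fluorescence over baseline measured at the second addition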
MrgX1 antagonist: antagonists of human MrgX1 receptor. B-score at 10 µM. AID 588676. MRGX1-HEK293 calcium flux, Fluo-4, BAM8-22 antagonism; stronger effect = lower value. actives 1.3% (n = 310,000);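 active = calcium-response B-score plate-corrected more than 3 library SD below zero, starting fluorescence within 5 deviations, no agonist response on first addition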;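 also: peak minus trough fluorescence over baseline after final BAM8-22 challenge near maximal dose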
* marks the source's active call; other numbers are inactive results; i = inactive; · = no result shown. The list is not random: actives were taken first. Their share in the collection is about 3.5%.

SMILES | RGS4 act | RGS4 inh | MrgX1 ag | MrgX1 allo act | MrgX1 antagonist
COc1cccc(C(=O)C[n+]2ccccc2/C=N/O)c1 | -7.4* | i | i | i | i
O=C(Nc1ccc(Cl)c([N+](=O)[O-])c1)C(Sc1ccccc1)c1ccccc1 (stereo unspecified) | -8.6* | i | i | i | i
CCn1c(C)nc2cc(C(=O)NNC(=O)Nc3cccc(Cl)c3)ccc21 | i | i | i | i | -6.3*
COc1ccc(C(=O)Nc2ccc3c(c2)nc(CCNC(=O)c2ccco2)n3C)cc1 | i | i | i | i | i
COc1ccccc1NS(=O)(=O)c1cccc(C(=O)NCC(c2ccccc2OC)N2CCCC2)c1 (stereo unspecified) | i | i | i | i | -5.7*
COc1ccc(-c2cc(C(=O)Nc3cc(S(=O)(=O)N4CCOCC4)ccc3N3CCOCC3)c3ccccc3n2)cc1 | -7* | i | i | i | i
O=C(Cc1cccs1)Nc1nnc(SCc2ccc(C(F)(F)F)cc2)s1 | i | i | i | i | -9.1*
N#C/C(=C\c1cccnc1)c1nc2c(s1)CCCC2 | i | i | i | i | -5.5*
CC1(C)Cc2ccccc2-c2nc(NCCCO)[nH]c(=O)c21 | i | i | i | i | i
COc1ccc(C2CC(c3ccccc3)Nc3nc(NC(=O)c4ccco4)nn32)cc1 (stereo unspecified) | i | i | i | i | i
COC(=O)N/N=C/c1cc(Br)ccc1O | i | i | i | i | i
COC(=O)c1cc(=O)n(CCc2ccccc2)c(=Nc2ccc(F)cc2)s1 | i | i | i | i | i
Cc1nnc(SCC(=O)Nc2nccs2)o1 | i | i | i | i | i
O=C(O)c1ccccc1C(=O)Nc1ccccc1 | i | i | i | i | i
C(=C1/CCCC2=C1Nc1ncnn1C2c1ccccc1)/c1ccccc1 (stereo unspecified) | i | i | i | 7.3* | -5*
O=S(=O)(Cc1ccccc1)C1CCCCC1O (stereo unspecified) | i | i | i | i | i
CC(CCc1ccc(O)cc1)N1CCC(Oc2ccc(C(=O)N3CCCC3)cc2)CC1 (stereo unspecified) | i | i | i | i | i
Cc1cccc(C(=O)N2CCN=C2SCc2ccc([N+](=O)[O-])cc2)c1 | -8.6* | i | i | i | i
CS(=O)(=O)c1cccc(-c2nnc(NC(=O)C3=COCCO3)o2)c1 | i | i | i | i | -4.9*
Cc1nc2nc(-c3cccs3)[nH]c2cc1Br | i | i | i | i | i
CCC(=O)Oc1ccc(C2NC(=O)c3ccccc3O2)cc1OC (stereo unspecified) | -7.6* | i | i | i | i
O=C(NC(C(=O)N/N=C/c1cccnc1)c1n[nH]c(=O)c2ccccc12)c1ccccc1 (stereo unspecified) | i | i | 36* | i | i
Cc1ccccc1NC(=O)c1ccc(NC(=O)C2CC(=O)OC23CCCCC3)cc1 (stereo unspecified) | i | i | · | · | ·
O=C(Nc1ccc([N+](=O)[O-])cc1Cl)c1cc(Cl)ccc1O | · | · | i | i | i
CCN1C(=O)c2cccc3c(S(=O)(=O)Nc4ccncc4)ccc1c23 | i | i | i | i | i
SMILES | RGS4 act | RGS4 inh | MrgX1 ag | MrgX1 allo act | MrgX1 antagonist
O=C(Nc1ccncc1)c1ccc2ncsc2c1 | i | i | i | i | i
OCCNc1ncnc2c1c(-c1ccccc1)c(-c1ccccc1)n2Cc1ccco1 | i | i | i | i | i
CCN(C(=O)COC(=O)/C(C#N)=C/c1ccc(OC)cc1)C1CCS(=O)(=O)C1 (stereo unspecified) | i | i | i | i | i
COc1cc(C(=O)N/C(=C\c2cn(C)c3ccccc23)C(=O)NCCCn2ccnc2)cc(OC)c1OC | i | i | i | i | i
CCOc1ccc(/C=N/OCC(=O)NCc2ccc3c(c2)OCO3)cc1OC | i | i | i | i | -5.9*
CCOC(=O)c1c(N/N=C/c2ccncc2)n[nH]c1C | i | i | i | i | i
CCN1CCN(c2nnc(-c3ccc(C)cc3)c3ccccc23)CC1 | i | i | i | i | i
CCOc1ccccc1N1C(=O)CC(Nc2ccc(N3CCOCC3)cc2)C1=O (stereo unspecified) | i | i | i | i | -4.5*
CC12CC(NC(=O)N1c1cccc(C(=O)NCc3ccc4c(c3)OCO4)c1)c1cc(Cl)ccc1O2 (stereo unspecified) | i | i | i | i | -7*
CCN(CC)CCNc1ncnc2c1[nH]c1ccc(OC)cc12 | i | i | i | i | i
Cc1cc(-n2c(C)cc(C(=O)CSc3nc4ccccc4c(=O)n3Cc3ccco3)c2C)no1 | i | i | i | i | -6.3*
C[C@]12CC(O)C3C(CCC4=CC(=O)CC[C@@]43C)C1CCC2c1csc(-c2ccccc2)n1 (stereo partly specified) | -9.6* | i | i | i | i
O=C(/C=C/Nc1ccc(F)cc1)c1cccs1 | i | i | i | i | -5*
CCN(CC)CCNC(=O)c1ccc(NC(=O)c2cccc(S(=O)(=O)N3c4ccccc4CC3C)c2)cc1 (stereo unspecified) | -8.4* | i | i | i | i
COc1cc(Br)cc(/C=N/NC(=O)Cc2ccccc2)c1O | i | i | i | i | i
Fc1ccc(Cn2c(SCc3ccc(F)c(F)c3)nnc2C(F)(F)F)cc1 | -8.5* | i | i | i | i
OCCC1CN(Cc2nc(-c3ccccc3)cs2)CCN1C1CCCC1 (stereo unspecified) | -7.2* | i | i | i | i
Cc1ccc(NC(=O)c2ccc(CNc3c(N4CCC(C)CC4)c(=O)c3=O)cc2)cc1 | i | i | i | i | i
CC1CC(C)CN(C(=O)CSc2nc(Cc3cccs3)nc3ccccc23)C1 (stereo unspecified) | -7.1* | i | i | i | i
CC1(C)CC(=O)N(c2cc(Cl)cc(Cl)c2)C(=O)C1 | i | i | i | i | i
CC(=O)Nc1cccc(NC(=O)CSc2ncc(C(=O)Nc3ccccc3)c(=O)n2C)c1 | i | 5.8* | i | i | i
Cc1cc([N+](=O)[O-])nn1CCCC(=O)NCc1ccc(F)cc1 | i | i | i | 14* | i
COCCn1c(SCC(=O)N(C(C)C)C(C)C)nnc1-c1cc2ccccc2cc1O | i | i | i | 6.6* | i
c1ccc(COc2ccc(CNCc3cccs3)cc2)cc1 | -8.3* | i | i | i | i
